MC4R barr agon: activates human MC4R beta-arrestin recruitment; P32245; AID 540308; U2OS MC4R beta-arrestin complementation, luminescence; percent of melanotan II response, DMSO zero; 0.98% of 360,000 active; activation, % at 8.9 µM;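 active means activation above a per-plate cutoff, the mean activation of sample wells on that plate plus 3 SD, cut at about 8% in these data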
TMEM16A inh: mouse TMEM16A channel inhibition, primary screen. Q8BHY3. HEK293 TMEM16A/YFP iodide influx fluorescence, ionomycin. normalized B-score (activity score, 25-100; higher = stronger inhibition) at 10 µM. 1.2% of 310,000 active;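 active means ratio plate-corrected score three or more library SD toward inhibition, starting fluorescence score within five deviations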;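 further: score derived from kinetic fluorescence span divided by baseline fluorescence per well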
Target sequence (Q8BHY3 whole entry, looked up): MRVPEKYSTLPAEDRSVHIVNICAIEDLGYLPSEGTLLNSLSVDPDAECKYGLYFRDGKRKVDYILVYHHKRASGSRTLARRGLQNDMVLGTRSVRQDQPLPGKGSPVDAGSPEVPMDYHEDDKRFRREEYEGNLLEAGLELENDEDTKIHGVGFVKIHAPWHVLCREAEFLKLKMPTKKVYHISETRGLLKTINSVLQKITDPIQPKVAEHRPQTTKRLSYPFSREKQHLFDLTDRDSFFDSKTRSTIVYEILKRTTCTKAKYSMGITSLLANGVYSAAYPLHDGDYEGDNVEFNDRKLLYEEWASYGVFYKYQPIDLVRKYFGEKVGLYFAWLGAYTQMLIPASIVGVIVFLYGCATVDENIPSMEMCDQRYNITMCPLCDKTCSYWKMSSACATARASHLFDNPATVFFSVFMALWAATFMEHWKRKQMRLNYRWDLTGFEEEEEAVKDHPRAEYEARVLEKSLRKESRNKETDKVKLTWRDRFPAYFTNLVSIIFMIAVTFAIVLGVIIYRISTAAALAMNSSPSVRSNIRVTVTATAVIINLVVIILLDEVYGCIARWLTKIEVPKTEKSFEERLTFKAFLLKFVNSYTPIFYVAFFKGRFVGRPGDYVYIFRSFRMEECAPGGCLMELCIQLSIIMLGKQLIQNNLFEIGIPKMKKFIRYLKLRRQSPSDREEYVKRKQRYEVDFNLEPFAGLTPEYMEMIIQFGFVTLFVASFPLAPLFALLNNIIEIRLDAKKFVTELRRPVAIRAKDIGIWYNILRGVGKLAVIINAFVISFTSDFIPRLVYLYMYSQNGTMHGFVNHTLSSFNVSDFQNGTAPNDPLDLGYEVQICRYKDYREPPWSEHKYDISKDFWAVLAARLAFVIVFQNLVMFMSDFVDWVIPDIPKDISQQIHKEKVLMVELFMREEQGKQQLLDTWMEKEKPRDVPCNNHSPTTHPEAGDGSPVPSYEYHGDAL
MIN6 prolif: MIN6 beta-cell proliferation induction; MIN6 cells proliferation, ATPlite luminescence, 48 h; cells starved in 0.2% serum; 100% = growth in 10% serum; proliferation, % at 10 µM; 0.29% of 330,000 active; AID 2380;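 active means compounds whose signal lies at least 3.5 SD above the mean of all wells on their plate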
HTR2A ag: mouse HTR2A agonism via beta-arrestin recruitment. P35363. CHO-K1 mHTR2A beta-arrestin complementation, luminescence; percent of 30 µM serotonin response. activation, % at 7.6 µM. 0.66% of 360,000 active;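 active means activation above a run cutoff, the mean activation of all tested compounds plus 3 SD, cut at about 14% in these data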
ANO1 activ: mouse TMEM16A channel activation, primary screen | Q8BHY3 | HEK293 TMEM16A/YFP-H148Q/I152L, iodide quench fluorescence; active compounds read low | B-score at 10 µM | 0.3% of 340,000 active | AID 623877;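 active means fluorescence-ratio B-score plate-corrected deviation score at least 3 library SD below zero, with starting fluorescence score within 5 deviations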;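 further: channel opened by trigger with iodide after compound preincubation; score built on the fluorescence ratio of max minus min over baseline; more negative score means more quench and so TMEM16A activation or potentiation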
MC4R antagonist: human MC4R antagonism in cAMP assay; MC4R-expressing cells, MTII-stimulated cAMP, LANCE TR-FRET; 0.48% of 360,000 active; inhibition, % at 6.5 µM; AID 540295;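 active means inhibition above its plate's cutoff, the mean of tested wells on that plate plus 3 SD, cut at about 29% in these data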
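Material: human MC4R-expressing U2OS cells. Probe or stimulus: Melanotan II challenge. Dosing: 6.5 µM single dose. Times: 30-min compound, 1-h challenge, 1-h detection, room temperature. Technique: TR-FRET with Eu-cAMP and labeled anti-cAMP, 671 nm. Replication: singlicate.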
cAMP nonselect: nonselective cAMP signaling inhibitor, MC4R antagonist counter-screen. shares compounds with MC4R antagonist. parental U2OS, forskolin cAMP, LANCE TR-FRET. inhibition, % at 6.5 µM. 26% of 1,600 active. AID 602193;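 active means mean inhibition over triplicates above the low-control well mean plus 3 SD, set per campaign, cut at about 13% in these data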;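 further: signal is single emission at 671 nm which falls as cellular cAMP rises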
MC4R antag conf: human MC4R cAMP antagonism confirmation | 27% of 1,600 active | AID 602195 | shares compounds with MC4R antagonist | MC4R-expressing cells, MTII-stimulated cAMP, TR-FRET | inhibition, % at 6.5 µM; in the data active means inhibition above about 29%
A number is an active result; n = inactive; x = no result given. A selection: hits, their analogues and other compounds. The true share with any hit is near 3.4%.

SMILES	MC4R barr agon	TMEM16A inh	MIN6 prolif	HTR2A ag	ANO1 activ	MC4R antagonist	cAMP nonselect	MC4R antag conf
COc1ccccc1C(=O)Nc1ccc(NC(=O)C2CCCCC2)nc1	n	n	n	n	n	31.3	n	n
CCNS(=O)(=O)c1ccc(NS(=O)(=O)c2cc(C)ccc2C)cc1	n	n	n	n	n	n	x	x
CC1(C)OC2OC(C3COC(=O)O3)C(OC(=O)c3ccccc3)C2O1 (centres undefined)	n	x	x	n	n	n	x	x
Cn1c(=O)c2c(-c3ccccc3)n(-n3cnnc3)cc2n(C)c1=O	n	n	n	n	n	29	n	n
O=C(O)/C=C/c1cn(-c2ccccc2)nc1-c1ccc2c(c1)OCCO2	n	n	n	n	n	n	x	x
COC(=O)COc1ccc2cc(-c3ccc(OC)cc3)c(=O)oc2c1	n	n	n	n	n	39	26	42
CCCCNS(=O)(=O)c1ccc2nc(SCC(N)=O)[nH]c2c1	n	n	n	n	n	n	x	x
O=C(CCN1C(=O)/C(=C/c2ccccc2)SC1=S)Nc1ccccn1	n	n	n	n	n	n	x	x
CCOc1ccc(NC(=O)COc2ccc(-n3cnnn3)cc2)cc1	n	x	n	n	n	n	x	x
COc1ccccc1NS(=O)(=O)c1ccc2oc(SC3CCOC3=O)nc2c1 (centres undefined)	n	n	n	n	n	44	36	67
Cc1ccccc1NC(=S)N(CCN1CCCCC1)Cc1ccco1	n	n	n	n	n	31	n	n
CN1CCN(C(CNC(=O)C(=O)NC2CCCC2)c2ccc(F)cc2)CC1 (centres undefined)	n	n	n	n	n	n	x	x
Cc1ccc(C)c(NC(=O)c2sc(Cl)nc2-c2ccccc2)c1	n	n	n	n	n	37	15	32
Cc1ccc(S(=O)(=O)N2CCCCC2)cc1NC(=O)COC(=O)CNC(=O)c1cc(Cl)cc([N+](=O)[O-])c1	n	n	n	n	n	31	n	n
CCOC(=O)C1=C(C)NC(C)=C(C(=O)OC)C1c1cccc(Cl)c1Cl (centres undefined)	n	n	n	n	n	n	x	x
CC(CCc1ccccc1)NC(=O)CN1CCOc2ccccc21 (centres undefined)	n	n	n	n	n	n	x	x
Cc1ccc(NC(=O)C(=O)NCC2CCCO2)cc1C (centres undefined)	n	n	n	n	n	35.6	n	n
CN(C)CCCNc1nc2cc(-c3cnn(C)c3)sc2c(=O)n1C	n	x	x	n	x	n	x	x
CCOC(=O)CSc1nnc(-c2ccc(S(=O)(=O)NCc3cccs3)cc2)o1	n	n	n	n	n	39	15	42
Cc1cccc(C(=O)O)c1NC(=O)Cc1cccc2ccccc12	n	n	n	n	n	n	x	x
COC(=O)c1ccccc1NC(=S)NC(=O)COc1ccccc1	n	n	n	n	n	n	x	x
COc1ccc(/C=C2\C(=O)ON=C2c2ccccc2)cc1OC	n	n	n	n	n	31	n	n
NCCc1c(-c2ccccc2)n(-c2ccccc2)c2ccccc12	n	x	n	n	n	n	x	x
CCN(CC(=O)NCC(=O)Nc1ccc(Br)cc1C)Cc1ccccc1	n	n	n	n	n	n	x	x
CCOc1cc(N2CCOCC2)c(OCC)cc1NCC(=O)N1CCN(Cc2ccccc2)CC1	n	n	n	n	n	29.4	n	n
Cc1ccccc1-c1n[nH]c(=S)o1	n	n	n	n	n	42	25	47

Screening data as filed in PubChem.
